Experimental data from different studies.
Compare with care: the assays were run in different laboratories.
Cell line: NCI-H522
Observed: cell growth or viability

With `c1ccc(-c2n(Cc3ccc4ccccc4c3)cc[n+]2Cc2ccc3ccccc3c2)cc1` the TGI was 2580 nM (SRB).
`O=C1NCCc2[nH]c(-c3ccncc3)cc21` gave an IC50 of greater than 10000 nM.
`COc1ccc(C(=O)/C=C/c2cccnc2)cc1S(N)(=O)=O` has an inhibition of 168% (SRB; 10 µM).
`COc1cc(-c2ccc(-c3ccc(C(=N)N)nc3)s2)cc(OC)c1OC` has a GI50 of 1800 nM (SRB).
`CCCc1n(Cc2ccc3ccccc3n2)cc[n+]1Cc1ccc2ccccc2n1` gave a TGI of 4300 nM (SRB).
The inhibition of `COc1ccccc1/C=C/C(=O)c1ccc(OC)c(S(N)(=O)=O)c1` is reported as 110% (SRB; 10 µM).
`COc1ccc(C2=Nn3c(NN=C4C(=O)Nc5ccc(Cl)cc54)nnc3SC2)cc1` gave an inhibition of 34% (SRB; 10 µM).
`CCCCc1n(Cc2ccc3ccccc3n2)cc[n+]1Cc1ccc2ccccc2n1` has a TGI of 4190 nM (SRB).
For `COc1ccc(C(=O)/C=C/c2cccc(Cl)c2Cl)cc1S(N)(=O)=O`, the inhibition was 156% (SRB; 10 µM).
With `CCc1n(Cc2ccc3ccccc3n2)cc[n+]1Cc1ccc2ccccc2n1` the TGI was 1490 nM (SRB).
`COc1ccc(C(=O)/C=C/c2ccccc2Br)cc1S(N)(=O)=O` has a GI50 of 1800 nM (SRB; 48 h).
For `S=C([S][Au-][P+](CCCCCC[P+]([Au-][S]C(=S)n1cccn1)(c1ccccc1)c1ccccc1)(c1ccccc1)c1ccccc1)n1cccn1`, the GI50 was 1620 nM (SRB).
With `COc1ccc(C2=Nn3c(NN=C4C(=O)Nc5ccc(OC)cc54)nnc3SC2)cc1` the inhibition was 25% (SRB; 10 µM).
With `COc1cccc(Oc2ccccc2NC(=O)CNC(=O)c2cccc3ccccc23)c1` the GI50 was 178 nM (SRB; 48 h).
